Screening results (PubChem)
RAD52 anneal inh: RAD52 (human) annealing inhibition; P43351; recombinant RAD52 DNA annealing, FRET fluorescence; inhibition, % at 18.7 µM; actives 0.46% (n = 360,000); AID 651710;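 active = every replicate showing at least 50% inhibition; inconclusive = mean inhibition at least 50% but not in every replicate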
FN deposition inh: fibronectin deposition inhibition. inhibition, % at 12.6 µM. AH1F fibroblasts, Alexa488-fibronectin deposition fluorescence, overnight. AID 743247. actives 0.086% (n = 350,000);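 active = mean inhibition across replicates of 30% or more, regardless of how many single replicates reach that level; inconclusive = mean under 30% yet at least half of replicates reach 30%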;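 note: positive control wells lacked labelled fibronectin entirely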
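Assay system: AH1F fibroblasts assembling fluorescent fibronectin matrix; Amount: 10000 AH1F cells per well; Buffer or medium: DMEM, 2% serum; Probe or stimulus: Alexa488-fibronectin, 24 nM final in well; Doses: single compound dose, delivered by pin transfer; Incubation: 1 h adhesion, overnight exposure; Measured by: fluorescence 485/525 nm; Read-out: fibronectin deposition inhibition.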
RAD54 inh: inhibitors of human RAD54 branch migration; Q92698; RAD54 Holliday junction branch migration, FAM/BHQ fluorescence; inhibition, % at 10.4 µM; actives 0.14% (n = 360,000);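 active = mean normalized replicate activity at least 40 and at least half of replicates scoring 40 or more; inconclusive = only one of the two criteria met; inactive = mean below 40 and under half of replicates reaching 40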;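 note: 0% = median of neutral control wells and 100% = median of positive control wells; inhibitors cause a drop in the FAM fluorescence signal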
MLL AF4-AF9 inh: inhibitors of human MLL-AF4/AF9 interaction; AlphaScreen, biotin-AF4 peptide binding to FLAG-AF9; inhibition, % at 10 µM; actives 0.47% (n = 350,000); AID 651704;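 active = every replicate reaching a set inhibition limit, whatever the replicate mean, cut at about 25% in these data; inconclusive = mean inhibition reaches that limit but some replicates miss it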;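 note: 0% = plate neutral control median and 100% = total signal loss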
Glyco luc inh: blocks N-linked glycosylation in D54 reporter cells | D54 ERlucT glycosylation luciferase reporter, 24 h; percent of 100 nM tunicamycin response | reporter increase, % at 12.5 µM | actives 0.23% (n = 360,000);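 active = mean luciferase reporter signal, scaled so untreated is 0 and the glycosylation-blocking control 100, at or above a set limit in every replicate; inconclusive = mean reaches the limit but not every replicate does; inactive = mean below the limit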;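 note: luciferase carries N-glycosylation sites so blocking glycosylation raises the light; 0% = median of neutral control wells and 100% = median of 100 nM tunicamycin wells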
* hit, by the source's call; i = inactive; u = inconclusive; x = not tested or not shown. Most compounds without a hit are left out; they make up all but 0.92% or so of the library.

SMILES	RAD52 anneal inh	FN deposition inh	RAD54 inh	MLL AF4-AF9 inh	Glyco luc inh
CCCN1C(=O)C2(SC(NC(C)=O)=NN2C(C)=O)c2cc(C)cc(C)c21 (centres undefined)	1	-5	-5	2	-5
O=[N+]([O-])c1c(Nc2ccc(O)cc2)cc(Cl)c2nonc12	29	54*	19	9	-18
C[C@H](CO)N1C[C@H](C)[C@@H](CN(C)Cc2ccc(-c3ccccc3)cc2)Oc2ccc(NC(=O)NC3CCCCC3)cc2C1=O	89*	x	2	1	x
C[C@@H]1CN(C)C(=O)c2cc(NS(C)(=O)=O)ccc2O[C@@H]1CN(C)S(C)(=O)=O	x	-22	x	x	x
C[C@H](CO)N1C[C@H](C)[C@H](CN(C)C(=O)C2CCCCC2)OCCCC[C@H](C)Oc2ccc(NC(=O)c3ccccc3)cc2C1=O	8	x	3	-1	x
COc1ccc(S(=O)(=O)NC[C@H]2CC[C@H]3[C@H](CN3Cc3cc(F)ccc3F)O2)cc1	66*	x	x	-1	x
O=C(C[C@@H]1CC[C@H]2[C@@H](COC[C@H](O)CN2S(=O)(=O)c2ccccc2)O1)NCC1CCCCC1	53*	-4	-5	39*	x
C[C@@H]1CCCCO[C@@H](CN(C)Cc2ccc(C(F)(F)F)cc2)[C@H](C)CN([C@H](C)CO)C(=O)c2cc(N(C)C)ccc2O1	-5	x	-3	40*	x
COc1ccc(CN(C)C[C@@H]2OCCCC[C@H](C)Oc3ccc(NC(=O)Nc4ccc5c(c4)OCO5)cc3C(=O)N([C@H](C)CO)C[C@H]2C)cc1	47	0	5	25*	x
Cc1[nH]c2ccccc2c1/C=N/NC(=O)c1cc(-c2ccncc2)nc2ccccc12	-6	12	-2	3	37*
CCCc1cc(C(=O)OC)c(NC(=O)CCC(=O)O)s1	-4	33*	x	-3	1
COc1ccc2c3c([nH]c2c1)[C@@H](CO)NCC31CCN(Cc2ccc(F)cc2)CC1	72*	-8	x	x	x
C#CCOCCOCCOCCNc1nc(N2CCN(C(=O)[C@H]([C@@H](C)CC)n3cc(CCCN=C(N)N)nn3)CC2)nc(N2CCN(C(=O)[C@H](Cc3ccc(O)cc3)n3cc(CCO)nn3)CC2)n1	8	-1	-11	31*	0
COc1ccc(NC(=O)N(C)C[C@@H]2OCCCC[C@@H](C)Oc3ccc(NS(=O)(=O)c4cn(C)cn4)cc3C(=O)N([C@H](C)CO)C[C@H]2C)cc1	0	x	6	-3	x
Cc1cc(C)nc(/N=C(\N)Nc2ccc(CC(=O)OC(C)C)cc2)n1	11	-1	-3	-18	48*
CCN1CC(=O)N2[C@@H](CO)[C@H](c3ccc(Br)cc3)[C@@H]2C1	0	0	x	3	x
C=CC#CC[N+]1(CC#Cc2ccccc2)CCOCC1	74*	-18	x	97*	3
COc1ccc(C(=O)NC2CCCCCC2)cc1S(=O)(=O)N1CCCc2ccccc21	x	x	1	x	-6
C[C@@H]1CN([C@H](C)CO)C(=O)c2cc(NC(=O)C3CCCCC3)ccc2O[C@@H](C)CCCCO[C@@H]1CN(C)S(=O)(=O)c1cn(C)cn1	14	x	2	4	x
NC(=Nc1ccccc1)NC(=O)c1nc(Cl)c(N)nc1N	32	1	u	2	-9
C[C@@H]1CCCCO[C@@H](CN(C)C(=O)Nc2cccc3ccccc23)[C@H](C)CN([C@@H](C)CO)C(=O)c2cc(N(C)C)ccc2O1	56*	x	-11	17	x
Cc1noc(C)c1NC(=O)N(C)C[C@@H]1OCCCC[C@H](C)Oc2ccc(NC(=O)Cc3ccccc3)cc2C(=O)N([C@@H](C)CO)C[C@@H]1C	-9	x	-3	-2	x
O=C(C[C@@H]1CC[C@H](NS(=O)(=O)c2ccccc2)[C@@H](CO)O1)N1CCN(c2ccccc2)CC1	-9	x	x	-2	x
CN1CCCC1CCNc1ccc2oc3ccccc3c(=O)c2c1 (centres undefined)	28	-17	x	9	x
CS(=O)(=O)N1C[C@@H](O)COC[C@H]2O[C@@H](CC(=O)NCc3ccc(-c4ccccc4)cc3)CC[C@@H]21	59*	6	19	17	x
SMILES	RAD52 anneal inh	FN deposition inh	RAD54 inh	MLL AF4-AF9 inh	Glyco luc inh
COc1cccc(S(=O)(=O)Nc2ccc3c(c2)[C@@H]2C[C@@H](CC(=O)NC4CCCCC4)O[C@@H](CO)[C@@H]2O3)c1	0	5	1	0	x
C[C@H](NC(=O)N(C)C[C@H]1OCc2ccccc2-c2c(n(C)c3ccccc23)C(=O)N([C@H](C)CO)C[C@@H]1C)c1ccccc1	14	2	3	-1	x
O=C1C(NS(=O)(=O)c2ccc(Cl)cc2)=C(N2CCCCC2)C(=O)c2ccccc21	-14	0	x	40*	10
COc1ccc2c3c(n(C)c2c1)[C@@H](CO)NCC31CN(Cc2ccccc2Cl)C1	6	3	x	39*	x
Oc1c(CNc2ccccc2)cc(COCc2ccccc2)c2cccnc12	-41	15	-4	68*	-2
O=C(Nc1ccc2c(c1)OCO2)N1[C@@H]2CNC[C@H]1C2c1ccc(-c2ccncc2)cc1 (some centres undefined)	27	4	x	6	x
O=C(NCC[C@@H]1CC[C@H](NC(=O)C2CCCCC2)[C@H](CO)O1)c1cc(Cl)cc(Cl)c1	10	-19	-13	-1	x
